eIF4E 4G PPI – blocks eIF4E binding to eIF4G; AID 782; 220,000 compounds, 0.37% hits; inhibition, % at 21.7 µM; P63073+Q04637; TR-FRET eIF4E-eIF4GI(517-606) binding, 2 h;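 also: 0% = full FRET control wells and 100% = background wells lacking eIF4GI fragment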
NCF1 inh – p47phox (human) inhibition. p47phox/p22phox peptide binding, fluorescence polarization, 2 h. P14598. 220,000 compounds, 0.53% hits. inhibition, % at 24.7 µM. AID 1274;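 also: 0% = p47phox with labelled peptide and 100% = labelled peptide alone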
14-3-3 Bad inh – disrupts binding of bovine 14-3-3 zeta to phospho-Bad peptide; 220,000 compounds, 0.71% hits; P63103; AID 781; inhibition, % at 21.7 µM; TR-FRET 14-3-3zeta/Dy647-pBad peptide displacement, 1 h;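 active = inhibition above about 70%, limit read from the data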;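 also: 0% = full 14-3-3 plus peptide FRET controls and 100% = background without 14-3-3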
TbMetRS inhib – blocks T. brucei methionyl-tRNA synthetase activity | purified T. brucei MetRS, ATP depletion, Kinase-Glo luminescence | inhibition, % at 11.9 µM | 360,000 compounds, 0.4% hits | AID 624268;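 active = inhibition above a per-plate cutoff of the control wells' mean inhibition plus 3 SD, cut at about 5.5% in these data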;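 also: 0% = DMSO wells median and 100% = median of wells with control inhibitor compound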
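assay system = parasite MetRS enzyme | timing = 15 min preincubation, 2 h reaction, all 25 °C | evaluation = percent inhibition relative to median high and low control wells | medium = HEPES buffer containing pyrophosphatase, BSA, spermine, DTT | compound = single dose, 11.9 µM final nominal, 0.9% final DMSO | detection = Kinase-Glo luminescence, ATP depletion format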
SUMO HTRF inh – blocks human SUMOylation mediated by UBC9 | P63279 | HTRF SUMOylation assay, SAE1/SAE2 + UBC9, in vitro | inhibition, % at 35 µM | 290,000 compounds, 0.36% hits; in the data active = inhibition above about 50%, passing the limit was not always enough
p97 ATPase inh – blocks human p97 ATPase activity; P55072; recombinant p97 ATPase, Kinase-Glo ATP luminescence, 3 h; inhibition, % at 8 µM; 220,000 compounds, 0.42% hits; AID 1481; in the data active = inhibition above about 15%;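 also: 0% = DMSO vehicle and 100% = wells lacking enzyme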
Target sequence (P55072 whole entry, looked up): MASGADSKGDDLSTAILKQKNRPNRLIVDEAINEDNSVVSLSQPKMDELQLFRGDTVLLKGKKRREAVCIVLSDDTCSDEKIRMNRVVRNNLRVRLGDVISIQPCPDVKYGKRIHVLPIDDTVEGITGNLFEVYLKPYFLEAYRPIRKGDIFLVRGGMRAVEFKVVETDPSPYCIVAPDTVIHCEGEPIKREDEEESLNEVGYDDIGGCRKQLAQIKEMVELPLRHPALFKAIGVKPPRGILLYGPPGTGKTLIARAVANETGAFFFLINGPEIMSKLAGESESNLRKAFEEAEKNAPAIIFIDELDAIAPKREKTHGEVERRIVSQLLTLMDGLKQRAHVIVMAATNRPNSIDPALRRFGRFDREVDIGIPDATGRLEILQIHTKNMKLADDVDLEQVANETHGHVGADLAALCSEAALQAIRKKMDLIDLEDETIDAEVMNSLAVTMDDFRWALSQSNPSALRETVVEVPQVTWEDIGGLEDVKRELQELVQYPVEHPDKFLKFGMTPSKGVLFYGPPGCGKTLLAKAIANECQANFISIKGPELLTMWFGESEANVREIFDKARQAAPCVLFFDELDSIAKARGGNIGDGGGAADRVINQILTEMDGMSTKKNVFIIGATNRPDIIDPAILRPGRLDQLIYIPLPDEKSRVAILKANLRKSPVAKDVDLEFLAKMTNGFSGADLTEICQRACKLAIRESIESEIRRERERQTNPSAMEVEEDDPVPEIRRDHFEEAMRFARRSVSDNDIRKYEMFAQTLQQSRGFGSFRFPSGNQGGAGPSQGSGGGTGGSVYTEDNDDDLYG
p97 inh conf – human p97 ATPase inhibition, confirmation; inhibition, % at 8 µM; 760 compounds, 44% hits; shares compounds with p97 ATPase inh; recombinant p97 ATPase, Kinase-Glo ATP luminescence;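 active = percent inhibition of p97 ATPase above a set limit, the primary screen's mean plus 3 SD, cut at about 15% in these data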;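 also: 0% = DMSO wells and 100% = wells lacking p97 protein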
Numbers without * were called inactive; nt = no result shown. In the library only some 1.6% were active in any assay of this set; here they are far more common.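 The calls were made as follows, unless noted: active = inhibition above about 30% (limit read from the data); inactive = the rest.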

SMILES | eIF4E 4G PPI | NCF1 inh | 14-3-3 Bad inh | TbMetRS inhib | SUMO HTRF inh | p97 ATPase inh | p97 inh conf
CCN(c1ccccc1)S(=O)(=O)c1ccc(Cl)c(NC(=O)CN2CCN(C)CC2)c1 | nt | nt | nt | -0.5 | nt | nt | nt
O=C(CCl)Nc1cn(-c2ccccc2)nc1-c1ccc(F)cc1 | -0.6 | -2.6 | -7.2 | -0.3 | -1.1 | 17.1* | 26.3*
CCC(=O)NC1=C(Cl)C(=O)C(NC(=O)CC)=C(Cl)C1=O | 7.7 | 49.6* | 26.0 | 0.8 | 75.9* | 18.7* | 12.2
Cc1cccc(Nc2cc(C)c3c(O)cccc3n2)c1C | 0.2 | -18.6 | -8.8 | -0.2 | -25.2 | 23.4* | 15.7*
N=C1/C(=C/c2coc3ccccc3c2=O)C(=O)N=C2SC(c3ccco3)=NN12 | 3.7 | -63.0 | 38.0 | 1.2 | 17.8 | 15.9* | 19.2*
COc1ccc(NC(=O)CSc2cn[nH]n2)c(OC)c1 | nt | nt | nt | -0.4 | 5.2 | nt | nt
CC(Sc1ccccc1)C(=O)N/N=C/c1ccccc1 (centres undefined) | nt | nt | nt | 0.4 | nt | nt | nt
c1ccc(CN2CCN(c3ncnc4c3[nH]c3ccccc34)CC2)cc1 | nt | -7.1 | nt | 6.2* | -6.1 | 14.9* | 10.5
CN1C(=O)/C(=C/c2coc3ccc(O)cc3c2=O)SC1=S | -0.2 | -15.3 | 18.9 | -0.7 | 23.5 | 2.1 | nt
FC(F)Oc1ccc(NC(=S)N2CCc3ccccc32)cc1 | 0.4 | -5.9 | -13.2 | 0.9 | -3.2 | 8.4 | nt
CC(C)N(C(=O)COC(=O)[C@H](C)NC(N)=O)c1ccccc1 | 1.3 | -5.5 | 3.3 | -1.5 | -1.7 | 15.4* | 3.3
Cc1cn([C@H]2C[C@H](O)[C@@H](CCC(=O)NCCc3cccs3)O2)c(=O)[nH]c1=O | nt | nt | nt | -0.2 | nt | nt | nt
CCn1c(-c2nn(-c3ccccc3)ccc2=O)n[nH]c1=S | 2.6 | 7.2 | -3.6 | -0.4 | 6.3 | 5.2 | nt
Cc1ccc(-c2nc(NCCCO)c3ccccc3n2)cc1 | nt | nt | nt | 0.1 | 15.3 | nt | nt
N#Cc1cccc(C(c2nnnn2Cc2ccccc2)N2CCCC2)c1 (centres undefined) | -5.0 | -5.9 | 48.5 | -1.0 | 8.6 | -0.8 | nt
N=C1/C(=C\c2coc3ccc(O)cc3c2=O)C(=O)N=C2SC=CN12 | 11.8 | -80.2 | 23.8 | -0.2 | 32.2 | 27.6* | 23.6*
COc1cc2c(cc1OC)n(CC(=O)NC1CCCCCC1)n1c(C)cc(=O)nc21 | nt | nt | nt | -0.1 | 28.8 | nt | nt
O=C(NCCOc1ccccc1)C1C(=O)Nc2ccccc2C(=O)N1C1CCCCC1 (centres undefined) | nt | nt | nt | 0.0 | nt | nt | nt
COCCCNC(=O)c1cccn2c(=O)c3cc4ccccc4cc3nc12 | -4.8 | -5.7 | -9.1 | 0.3 | 72.6 | 15.5* | -13.9
NCCNc1ccc([N+](=O)[O-])c(NC2CC2)c1 | 8.0 | -3.9 | 3.6 | -0.8 | -14.6 | 17.1* | 6.0
CCc1ccc(S(=O)(=O)N2CCN(c3ncccn3)CC2)cc1 | nt | nt | nt | -1.9 | 1.3 | nt | nt
O=S(=O)(CCSc1nc2ccccc2s1)c1nc2ccccc2s1 | 2.6 | -2.4 | 0.8 | 0.0 | 10.5 | 22.7* | 16.9*
O=[N+]([O-])c1ccc2nc(-c3ccccc3)cc(-c3ccccc3)c2c1 | 17.3 | -29.8 | 6.5 | -0.6 | 0.3 | 3.4 | nt
Cn1c(=O)c2sccc2n2c(CCCC(=O)NCc3ccco3)nnc12 | nt | nt | nt | 0.1 | 21.5 | nt | nt
O=C(NC1CC1)C1=C[C@@H](c2coc3ccccc3c2=O)C[C@@H](OCc2ccc(CO)cc2)O1 | -1.9 | -19.9 | 2.5 | 0.0 | 11.4 | 5.8 | nt
CCOC(=O)c1sc(NC(=O)c2c(C)nn(Cc3ccccc3)c2C)cc1C | 1.1 | -11.9 | 7.4 | 0.6 | -14.8 | 20.2* | 6.3
COc1cc(CNc2ccc(O)cc2)cc(Br)c1OCc1ccccc1F | 3.4 | -7.4 | -2.7 | 0.2 | 90.8* | 15.3* | 5.2
O=C(N[C@@H](Cc1ccccc1)C(=O)OCc1ccccc1)c1nc[nH]c1C(=O)NCc1ccccc1 | 0.8 | nt | -19.4 | -0.5 | -31.0 | 16.9* | 19.5*
